Results: paper PMC4364164 (International Journal of Nanomedicine, 2015)

Columns and labels:
cells = conditions: NBD alone; cited from earlier work
SH-SY5Y cells [1] = experiment: MTT assay for cell viability, SH-SY5Y; type: cell-based, human; conditions: for cell death induced: positive control, data not shown
Summary of the method: (§1)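 Seeded in 96-well plates: SH-SY5Y at 8,000/well, U-87 MG at 5,000/well. Exposed 20 h to test compound 0.5–15 μM or equal-volume PBS vehicle; H2O2 400 or 800 μM as positive control. MTT 0.5 mg/mL for 3 h at 37°C. Formazan dissolved in isopropanol with 0.1 M HCl; optical density at 590 nm. Mean ± SE of five separate incubations.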

U-87 MG cells [2] = experiment: MTT assay for cell viability, U-87 MG; type: cell-based, human; conditions: for cell death induced: positive control, data not shown
Summary of the method: as §1

brain homogenates [3] = experiment: Mitochondrial respiration rate in brain homogenate after in vivo administration; conditions: rat brain homogenate; intravenous 40 μg/100 g, 3.5 hours; three rats
Summary of the method: (§2)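 Same iv dosing (40 μg/100 g, PBS vehicle, three rats, sampled at 3.5 h). Homogenate (300 μg protein) in 1 mL buffer: 80 mM KCl, 50 mM HEPES, 1 mM EGTA, 5 mM KH2PO4, 2 mM MgCl2, 1% BSA, pH 7.4. Added 4 μM rotenone and 5 mM succinate; basal without ADP, stimulated with 200 μM ADP; respiratory control ratio derived. Clark electrode at 37°C; 1 mM KCN added. Triplicate runs.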

brain homogenates [4] = experiment: Cytochrome oxidase activity; type: in vivo; conditions: rat brain homogenate; intravenous 40 μg/100 g, 3.5 hours; three rats
Summary of the method: (§3)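 Male Wistar rats (250–300 g), three per group, given a single iv dose of NBD-peptide 40 μg/100 g or PBS vehicle. Zoletil anaesthesia, decapitation at 3.5 h. Tissue homogenised 1:5 w/v in mannitol/sucrose/Tris/EDTA/EGTA/1% BSA medium, pH 7.4. Diluted 1:2 with Lubrol, 30 min on ice. Cytochrome oxidase assayed polarographically (Clark electrode, 37°C), with 1 mM KCN control. Mean ± SE of three rats; triplicate runs.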

U-87 MG cells [5] = experiment: Spectrofluorimetric analysis of internalized peptide, U-87 MG; type: cell-based, human; conditions: concentration not given
brain = experiment: Fluorescence histological analysis ex vivo, brain; type: in vivo; conditions: rat, single intravenous administration of gH625-NBD 40 μg/100 g body weight, 3.5 hours
Summary of the method: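 Male Wistar rats (250–300 g; n=3 per group) got one iv dose of NBD-labelled test peptide, 40 μg/100 g, or PBS vehicle. After 3.5 h: ip Zoletil anaesthesia, then decapitation. Sagittal 10 μm sections: Bouin's fixation 24 h, paraffin, 0.1% Sudan Black B in 70% ethanol 20 min, hemallum. Co-stained for SMI-71 endothelial marker, GFAP or tubulin III (citrate pH 6.0 unmasking), colocalization by nMDP. Outside/inside-vessel fluorescence ratio from ≥10 slices.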

liver homogenates [6] = experiment: Mitochondrial respiration rate in liver homogenate after in vivo administration; conditions: rat liver homogenate; intravenous 40 μg/100 g, 3.5 hours; three rats
Summary of the method: as §2

U-87 MG cells [7] = experiment: Maximal oxidative capacity; type: cell-based, human; conditions: regardless of the concentration used, 20 hours, five separate incubations (Figure 1D)
SH-SY5Y cells [8] = experiment: Cellular uptake by fluorescence microscopy, SH-SY5Y; type: cell-based, human; conditions: 1 or 5 μM (Figure 2: 5 μM), 2 hours, NBD fluorescence, fixed cells
Summary of the method: (§4)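 NBD-labelled peptide (N-terminal) in PBS. Cells grown in DMEM with 10% FBS, 2 mM L-glutamine, penicillin and streptomycin at 37°C in 5% CO2. Seeded at 60,000/well on four-well chamber slides, then exposed to 1 or 5 μM for 2 h. Fixed in ice-cold methanol for 10 min and mounted in glycerol/PBS 1:1. Imaged on NBD (λem 515 nm) and DAPI (λex 350/λem 461 nm) channels.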

blood–brain barrier = experiment: Immunofluorescence analysis of brain sections; type: in vivo; conditions: rat, intravenous 40 μg/100 g, 3.5 hours
Summary of the method: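 Same rats dosed iv at 40 μg/100 g, sampled at 3.5 h. Brains Bouin-fixed and paraffin-embedded; sections dewaxed, citrate (pH 6.0) microwave unmasking at 96°C. Stained with anti-BBB SMI-71, anti-GFAP or anti-tubulin III and 594-nm secondaries; imaged at 488/515 and 594/618 nm. Deconvolved, nMDP colocalisation. Outside/inside-vessel fluorescence per ROI area over ten sections, n=3 per group; two-tailed unpaired t-test.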

U-87 MG cells [9] = experiment: Cellular uptake by fluorescence microscopy, U-87 MG; type: cell-based, human; conditions: 1 or 5 μM (Figure 2: 5 μM), 2 hours, NBD fluorescence, fixed cells
Summary of the method: as §4

liver = experiment: Fluorescence histological analysis ex vivo, liver; type: in vivo; conditions: rat, single intravenous administration of gH625-NBD 40 μg/100 g body weight, 3.5 hours
Summary of the method: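 Male Wistar rats (250–300 g; n=3 per group) got one iv dose of NBD-labelled test peptide, 40 μg/100 g, or PBS vehicle. After 3.5 h: ip Zoletil anaesthesia, then decapitation. Liver dissected. Half was fixed in Bouin's fluid 24 h and paraffin-embedded. 7 μm sections treated with 0.1% Sudan Black B in 70% ethanol 20 min against autofluorescence, then hemallum-stained and imaged for green fluorescence.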

SH-SY5Y cells [10] = experiment: Maximal oxidative capacity; type: cell-based, human; conditions: 0–15 μM, 20 hours, Clark-type oxygen electrode 37°C, five separate incubations (Figure 1C)
liver homogenates [11] = experiment: Cytochrome oxidase activity; type: in vivo; conditions: rat liver homogenate; intravenous 40 μg/100 g, 3.5 hours; three rats
Summary of the method: as §3

7-nitrobenz-2-oxa-1,3-diazole-4-yl [NBD]
penetration into the cells (cells): almost unable to penetrate

OO [H2O2]
cell death induced (SH-SY5Y cells [1]; 400 μM): 30% | cell death induced (SH-SY5Y cells [1]; 800 μM): 45% | cell death induced (U-87 MG cells [2]; 400 μM): 22% | cell death induced (U-87 MG cells [2]; 800 μM): 52%

H-HGLASTLTRWAHYNALIRAFGGG-NH2 [gH625]
effect on respiratory control ratio (brain homogenates [3]): no changes | effect on maximal oxidative capacity (cytochrome oxidase activity) (brain homogenates [4]): not affected | administered peptide taken up (U-87 MG cells [5]): more than 90% | distribution in brain (fluorescence histology) (brain): reaches the BBB and accumulates in the extensions of nerve cells | effect on mitochondrial respiration rate (liver homogenates [6]): does not influence | effect on maximal oxidative capacity (cytochrome oxidase activity) (U-87 MG cells [7]): ineffective | cellular uptake by fluorescence microscopy (SH-SY5Y cells [8]): significant uptake | colocalization with astrocytes surrounding the BBB (anti-GFAP, nMDP) (blood–brain barrier): little or no colocalization | colocalization with the endothelial BBB (anti-BBB SMI-71, nMDP) (blood–brain barrier): More colocalization | cellular uptake by fluorescence microscopy (U-87 MG cells [9]): significant uptake | distribution in liver (fluorescence histology) (liver): partly taken up by Kupffer cells | effect on cell viability (MTT) (SH-SY5Y cells [1]; 0.5–15 μM, 20 hours, mean ± standard error of five separate incubations (Figure 1A)): no significant effect | effect on cell viability (MTT) (U-87 MG cells [2]; 0.5–15 μM, 20 hours, mean ± standard error of five separate incubations (Figure 1B)): no significant effect | effect on maximal oxidative capacity (cytochrome oxidase activity) (SH-SY5Y cells [10]): did not significantly affect | effect on maximal oxidative capacity (cytochrome oxidase activity) (liver homogenates [11]): not affected
